≈ marks a conversion by molar mass, not a printed value. Read-outs that look alike come from different tables or passages of the source.
Experiments:
[1] = tested on: PTP1B mRNA in IR-HepG2 cells; experiment: PTP1B mRNA expression by real-time qPCR; type: cell-based
C57BL/KsJ-db/db mice = conditions: 20 and 40 mg/kg body weight; cited from earlier work
[2] = molecular target: Recombinant human aldose reductase (Homo sapiens, UniProt P15121); experiment: AR activity assay; type: biochemical
PTP1B [3] = molecular target: T1, PTP1B (Homo sapiens, UniProt P18031); experiment: PTP1B inhibitory activity with pNPP substrate; type: biochemical
T1 sequence (P18031 1-435): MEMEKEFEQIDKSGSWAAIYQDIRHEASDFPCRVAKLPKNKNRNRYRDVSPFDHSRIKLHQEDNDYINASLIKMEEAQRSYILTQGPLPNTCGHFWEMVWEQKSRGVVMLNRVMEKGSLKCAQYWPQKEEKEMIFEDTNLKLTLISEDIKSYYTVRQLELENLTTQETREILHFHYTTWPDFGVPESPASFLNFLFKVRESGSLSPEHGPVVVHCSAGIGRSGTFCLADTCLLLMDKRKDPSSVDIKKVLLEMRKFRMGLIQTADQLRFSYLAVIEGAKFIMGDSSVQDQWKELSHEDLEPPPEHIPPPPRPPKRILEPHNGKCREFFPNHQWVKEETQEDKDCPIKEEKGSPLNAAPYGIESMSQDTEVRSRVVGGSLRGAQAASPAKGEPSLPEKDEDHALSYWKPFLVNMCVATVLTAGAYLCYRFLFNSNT

AR [4] = molecular target: AR (Homo sapiens, UniProt P15121); experiment: Kinetic study, Lineweaver–Burk plot, AR; type: biochemical; conditions: alkannin 0-20 μM
How it was run: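 Recombinant human aldose reductase in 0.05 M sodium phosphate, pH 6.2, with 0.3 mM NADPH and DL-glyceraldehyde substrate, at several test-compound concentrations. Activity followed as the fall in NADPH absorbance at 340 nm over 4 min. Inhibition type assigned from a Lineweaver–Burk double-reciprocal plot; mean ± SEM of triplicate experiments.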

HepG2 cells [5] = experiment: MTT cytotoxicity assay; type: cell-based; conditions: up to 50 μM, 24 h
How it was run: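 Normal HepG2 cells seeded at 5 × 10³ cells/well and grown 24 h. Test compound in DMSO added at […] for 24 h. MTT then added, and absorbance used to calculate percent cell viability.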

HepG2 cells [6] = conditions: up to 40 μM; ref Xue et al.; cited from earlier work
IR-HepG2 cells = experiment: 2-NBDG glucose uptake in insulin-resistant HepG2 cells; type: cell-based; conditions: 24 h treatment, concentration-dependent
How it was run: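 Insulin resistance induced in confluent HepG2 (5 × 10³ cells/well; MEM, 10% FBS, 37 °C, 5% CO2) with 1 μM insulin for 24 h. Test compound added at several concentrations below 50 μM for 24 h, then 1 μM insulin for 30 min and 50 μM 2-NBDG for 30 min. Cells washed with ice-cold PBS; fluorescence read at ex 485/em 528 nm. Uptake expressed relative to untreated normal HepG2 (100%); mean ± SEM, triplicate.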

PTP1B [7] = molecular target: T1, PTP1B; experiment: Kinetic study, Lineweaver–Burk plot, PTP1B; type: biochemical; conditions: alkannin 0-20 μM
How it was run: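 Recombinant human PTP1B (0.5 units in PTP1B reaction buffer) preincubated with the test compound at several concentrations for 10 min at 37 °C. pNPP substrate then added and incubated 15 min at 37 °C; reaction stopped with 10 M NaOH and read at 405 nm. Inhibition type taken from a Lineweaver–Burk plot; mean ± SEM, triplicate experiments.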

PTP1B [8] = conditions: cited from earlier work
PTP1B [9] = conditions: cited from earlier work; remark: listed apart in the source
human recombinant AR = conditions: cited from earlier work
AR [10] = conditions: read-out: IC50 AR inhibition; in vitro; cited from earlier work
AR [11] = conditions: cited from earlier work
polyol pathway = conditions: cited from earlier work
AR [12] = conditions: cited from earlier work; remark: listed apart in the source
human lens AR = conditions: at a dose of 5 μM; cited from earlier work

## CC(C)=CC[C@H](O)C1=CC(=O)c2c(O)ccc(O)c2C1=O [Alkannin]
[1]
  PTP1B mRNA expression: significantly reduced
C57BL/KsJ-db/db mice
  effect on liver injury and inflammation in diabetic mice: protective role
[2]
  IC50: 22.8 µM
PTP1B [3]
  IC50: 19.5 µM
AR [4]
  type of inhibition of AR: mixed-inhibition
HepG2 cells [5]
  cytotoxicity on normal HepG2 cells (MTT): insignificant cytotoxicity
HepG2 cells [6]
  effect in HepG2 cells pretreated with palmitic acid: protective role
IR-HepG2 cells
  insulin-stimulated 2-NBDG uptake: significantly enhanced
PTP1B [7]
  type of inhibition of PTP1B: mixed-inhibition

## O=C(O)[C@H]1O[C@@H](Oc2c(-c3ccc(O)c(O)c3)oc3cc(O)cc(O)c3c2=O)[C@H](O)[C@@H](O)[C@@H]1O [quercetin-3-O-β-D-glucuronide]
PTP1B [8]
  IC50 PTP1B inhibitory activity: 7.39 ± 1.15 µg/mL (≈ 15.4 µM)

## Cc1cc2c3c(c1)-c1c(O)cc(-c4cc5ccc(O)cc5o4)cc1OC3(c1ccc(O)cc1O)Oc1cc(O)ccc1-2 (stereo not drawn) [albanol B]
PTP1B [9]
  type of PTP1B enzyme inhibition: mixed-type

## COc1cc(/C=C/C(=O)CC(=O)/C=C/c2ccc(O)c(OC)c2)ccc1O [curcumin]
Human recombinant AR
  manner of inhibition of human recombinant AR: noncompetitive
AR [10]
  IC50: 6.8 µM

## O=C1C=C(O)C(=O)C=C1O [2,5-dihydroxy-p-benzoquinone]
AR [11]
  manner of AR inhibition: noncompetitive

## CC1=C[C@H]2c3c(O)cc(-c4cc5ccc(O)cc5o4)cc3O[C@@]3(c4ccc(O)cc4O)Oc4cc(O)ccc4[C@H](C1)[C@@H]23 [mulberrofuran G]
PTP1B [9]
  type of PTP1B enzyme inhibition: mixed-type

## O=c1c(O)c(-c2ccc(O)c(O)c2)oc2cc(O)cc(O)c12 [Quercetin]
Polyol pathway
  reduction in the accumulation of xylitol: 80%
AR [12]; at a dose of 10 μM
  AR inhibition: 95%
AR [12]
  manner of AR inhibition: noncompetitive
Human lens AR
  inhibition of human lens AR: 50%

## CC(C)=CCc1c(-c2ccc(O)cc2O)oc2c([C@H]3C=C(C)C[C@@H](c4ccc(O)cc4O)[C@@H]3C(=O)c3ccc(O)cc3O)c(O)cc(O)c2c1=O [kuwanon G]
PTP1B [9]
  type of PTP1B enzyme inhibition: mixed-type

## O=C(O)[C@H]1O[C@@H](Oc2c(-c3cc(O)c(O)c(O)c3)oc3cc(O)cc(O)c3c2=O)[C@H](O)[C@@H](O)[C@@H]1O [myricetin-3-O-β-Dglucuronide]
PTP1B [8]
  IC50 PTP1B inhibitory activity: 9.47 ± 3.31 µg/mL (≈ 19.2 µM)
